ChEMBL document CHEMBL3407413, “Repositioning proton pump inhibitors as anticancer drugs by targeting the thioesterase domain of human fatty acid synthase” (J Med Chem, 2015)
The source made the active and inactive calls. The rule behind the calls is not given here.

Key:
[1] = test system: BXPC-3; test: Effect of survival of human BxPC3 cells at 3.75 uM by MTT assay; assay type: functional, cell-based
Summary of the method: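 BxPC-3 pancreatic cancer cells given the supplement alone; growth read by MTT assay against a DMSO control; n = 3.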

[2] = test system: BXPC-3; test: Effect of FASN expression of human BxPC3 cells at 3.75 uM by Western blot analysis; assay type: functional, cell-based
Summary of the method: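 BxPC-3 pancreatic cancer cells given the supplement; FASN protein read by Western blot, with actin as the loading control.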

[3] = test system: PANC-1; test: Inhibition of survival of wild-type FASN overexpressing human PANC1 cells after 10 to 14 days by crystal violet staining-based colony formation assay; assay type: functional, cell-based
Summary of the method: (§1)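 Cells seeded at 100/well (PANC-1, including stable vector- or wild-type FASN-transfected lines) or 200/well (BxPC-3) and grown 24 h. Then cultured continuously with PPIs or DMSO vehicle for 10–14 days, stained with crystal violet and colonies counted manually. Three independent experiments.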

[4] = test system: PANC-1; test: Effect on FASN expression in human PANC1 cells at 12.5 to 200 uM after 30 mins by Western blot analysis; assay type: functional, cell-based
[5] = target: T1, Fatty acid synthase (Homo sapiens, UniProt P49327); test: Inhibition of purified recombinant FASN TE activity (unknown origin) using 4-MUH as substrate preincubated for 30 mins before substrate addition measured after 1 hr by fluorescence assay
[6] = test system: BXPC-3; test: Effect on pH homeostasis in human BxPC3 cells assessed as change in intracellular pH at 12.5 to 100 uM after 72 hrs by pHrodo red dye-based fluorescence assay; assay type: functional, cell-based
Summary of the method: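 Loaded with pHrodo red intracellular pH dye and fluorescence read in-well. Fluorescence converted to pH using a calibration kit standard curve (fluorescence vs pH). Three independent experiments.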

[7] = test system: BXPC-3; test: Cytotoxicity against human BxPC3 cells by MTT assay in presence of 3.75 uM palmitate; assay type: functional, cell-based
[8] = target: T1, Fatty acid synthase
[9] = test system: PANC-1; test: Inhibition of survival of human PANC1 cells after 10 to 14 days by crystal violet staining-based colony formation assay; assay type: functional, cell-based; summary of the method: as §1
[10] = test system: BXPC-3; test: Induction of apoptosis in human BxPC3 cells assessed as PARP1 cleavage after 24 hrs by Western blot analysis; assay type: functional, cell-based
Summary of the method: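 Harvested and analysed by Western blot with an antibody specific to cleaved PARP-1; actin as loading control.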

[11] = target: T1, Fatty acid synthase; remark: listed apart in the source
[12] = test system: BXPC-3; test: Induction of apoptosis in human BxPC3 cells in presence of 3.75 uM palmitate; assay type: functional, cell-based
[13] = test system: PANC-1; test: Inhibition of survival of vector-transfected human PANC1 cells after 10 to 14 days by crystal violet staining-based colony formation assay; assay type: functional, cell-based; summary of the method: as §1
[14] = test system: PANC-1; test: Induction of apoptosis in human PANC1 cells assessed as cytoplasmic histone-associated DNA fragments after 72 hrs by ELISA method; assay type: functional, cell-based
[15] = test system: BXPC-3; test: Effect on pH homeostasis in human BxPC3 cells assessed as change in extracellular pH at 100 uM after 72 hrs by pH metry; assay type: functional, cell-based
Summary of the method: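 Culture medium was collected, cleared of cell debris by centrifugation, and measured with a pH meter.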

T1 sequence (P49327 whole entry): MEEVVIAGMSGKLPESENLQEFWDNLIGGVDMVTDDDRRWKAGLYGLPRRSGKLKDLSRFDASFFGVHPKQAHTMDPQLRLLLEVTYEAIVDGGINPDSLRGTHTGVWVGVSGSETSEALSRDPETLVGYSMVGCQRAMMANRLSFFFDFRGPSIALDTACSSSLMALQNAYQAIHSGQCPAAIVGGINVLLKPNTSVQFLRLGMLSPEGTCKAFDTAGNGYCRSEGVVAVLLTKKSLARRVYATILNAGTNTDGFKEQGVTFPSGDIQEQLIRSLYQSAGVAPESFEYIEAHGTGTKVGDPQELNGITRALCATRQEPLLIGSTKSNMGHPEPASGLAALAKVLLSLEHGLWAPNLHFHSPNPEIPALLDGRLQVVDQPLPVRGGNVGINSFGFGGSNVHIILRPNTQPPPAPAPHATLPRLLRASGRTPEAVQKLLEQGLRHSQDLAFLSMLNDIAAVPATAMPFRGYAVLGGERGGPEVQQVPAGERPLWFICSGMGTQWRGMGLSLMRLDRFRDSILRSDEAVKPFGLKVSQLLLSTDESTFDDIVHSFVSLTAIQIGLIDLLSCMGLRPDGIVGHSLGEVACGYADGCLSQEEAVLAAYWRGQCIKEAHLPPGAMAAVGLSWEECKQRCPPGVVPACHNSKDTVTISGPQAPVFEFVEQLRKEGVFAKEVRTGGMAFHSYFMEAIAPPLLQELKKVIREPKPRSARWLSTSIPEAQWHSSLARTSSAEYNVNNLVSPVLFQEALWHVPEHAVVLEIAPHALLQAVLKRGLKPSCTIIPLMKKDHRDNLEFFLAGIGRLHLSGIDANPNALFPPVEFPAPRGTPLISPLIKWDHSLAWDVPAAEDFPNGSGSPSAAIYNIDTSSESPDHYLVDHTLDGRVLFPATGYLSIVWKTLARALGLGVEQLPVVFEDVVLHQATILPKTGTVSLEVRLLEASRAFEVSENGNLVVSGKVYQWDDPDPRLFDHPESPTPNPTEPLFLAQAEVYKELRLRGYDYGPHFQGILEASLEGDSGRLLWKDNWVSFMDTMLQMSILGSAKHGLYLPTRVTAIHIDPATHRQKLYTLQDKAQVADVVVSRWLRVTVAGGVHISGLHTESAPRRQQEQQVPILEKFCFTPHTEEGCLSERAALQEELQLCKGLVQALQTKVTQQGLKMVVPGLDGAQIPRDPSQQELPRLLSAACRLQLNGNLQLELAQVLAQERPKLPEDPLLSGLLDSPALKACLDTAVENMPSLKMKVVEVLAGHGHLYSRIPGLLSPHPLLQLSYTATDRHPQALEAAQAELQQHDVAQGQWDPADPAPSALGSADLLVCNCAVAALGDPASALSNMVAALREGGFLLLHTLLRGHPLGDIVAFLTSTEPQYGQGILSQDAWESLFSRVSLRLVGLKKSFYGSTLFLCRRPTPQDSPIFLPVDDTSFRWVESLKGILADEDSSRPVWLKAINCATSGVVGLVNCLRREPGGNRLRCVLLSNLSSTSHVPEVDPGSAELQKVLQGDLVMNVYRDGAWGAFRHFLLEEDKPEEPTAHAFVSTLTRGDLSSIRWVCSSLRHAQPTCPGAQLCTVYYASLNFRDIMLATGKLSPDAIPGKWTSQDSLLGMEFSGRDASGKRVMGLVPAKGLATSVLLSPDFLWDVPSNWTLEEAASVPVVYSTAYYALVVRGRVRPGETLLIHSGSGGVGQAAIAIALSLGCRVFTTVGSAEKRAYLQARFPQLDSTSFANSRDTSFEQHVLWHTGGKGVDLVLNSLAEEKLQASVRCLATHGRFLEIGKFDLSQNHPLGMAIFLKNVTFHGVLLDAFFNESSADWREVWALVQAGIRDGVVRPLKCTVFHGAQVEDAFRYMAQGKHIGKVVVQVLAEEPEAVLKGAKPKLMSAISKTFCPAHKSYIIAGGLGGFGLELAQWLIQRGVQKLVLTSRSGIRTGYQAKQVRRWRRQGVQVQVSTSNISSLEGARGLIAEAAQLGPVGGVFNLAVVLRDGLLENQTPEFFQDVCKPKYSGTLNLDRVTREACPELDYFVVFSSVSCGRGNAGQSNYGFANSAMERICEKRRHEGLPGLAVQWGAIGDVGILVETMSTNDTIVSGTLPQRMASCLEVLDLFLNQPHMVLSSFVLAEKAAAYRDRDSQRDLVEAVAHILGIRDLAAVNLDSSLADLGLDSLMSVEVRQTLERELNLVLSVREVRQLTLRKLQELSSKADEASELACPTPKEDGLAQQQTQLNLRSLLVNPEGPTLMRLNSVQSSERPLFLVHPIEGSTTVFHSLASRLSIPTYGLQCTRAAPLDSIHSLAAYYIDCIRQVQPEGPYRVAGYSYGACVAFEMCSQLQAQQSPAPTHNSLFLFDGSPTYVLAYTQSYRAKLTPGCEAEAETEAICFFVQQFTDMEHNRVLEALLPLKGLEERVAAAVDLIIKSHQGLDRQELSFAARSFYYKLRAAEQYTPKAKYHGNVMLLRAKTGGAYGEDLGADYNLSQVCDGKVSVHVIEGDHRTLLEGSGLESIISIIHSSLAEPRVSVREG

SMILES | Activity [1] | Activity [2] | inhibition [3] | Activity [4] | IC50 [5] [µM] | Ki [5] [µM] | Activity [6] | Activity [7] | IC50 [8] [µM] | inhibition [9] | Activity [10] | IC50 [11] [µM] | Activity [12] | inhibition [13] | Activity [14] | Activity [15]
CCCCCCCCCCCCCCCC(=O)O | inactive | inactive | – | – | – | – | – | – | – | – | – | – | – | – | – | –
Cc1c(OCC(F)(F)F)ccnc1C[S+]([O-])c1nc2ccccc2[nH]1 (stereo unspecified) [LANSOPRAZOLE] | – | – | Active | inactive | 46.7 | 5.3 | inactive | inactive | 93 | Dose-dependent effect | Dose-dependent effect | 124 | inactive | inactive | Dose-dependent effect | inactive
